# ChEMBL document CHEMBL4513216, “Probing the Open Global Health Chemical Diversity Library for Multistage-Active Starting Points for Next-Generation Antimalarials” (ACS Infect Dis, 2020)
# Test: Toxicity liver stage against HepG2, at 10uM
# Assay type: cell-based
# Parameters: test concentration 10 uM, cell line HepG2-A16-CD81EGFP
# Conditions: human, HepG2-A16-CD81EGFP cells; read-out: INHIBITION
# Method in brief: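 Uninfected HepG2-A16-CD81EGFP cells, 3 × 10^3 per well, 1536-well, plated on prespotted compound at 10 μM final, parasite-free screening media added to match infected plates; puromycin 10 μM positive, DMSO 0.5% negative; run in parallel with 48 h PbLuc assay at 37 °C, 5% CO2; viability by CellTiter-Glo luminescence, normalized to controls.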
row,SMILES,cytotoxicity at 10 µM
1,O=C(CN1CCCC1)Nc1c2c(cc3c1CCC3)CCC2,-2.1%
2,O=C1NCCCCC1Sc1nnc(C2CC2)n1C1CC1 (stereo not given),-6%
3,CC(C)c1nc(CSc2nnc(C3CC3)n2CC(N)=O)no1,-147%
4,O=C1C[C@@H]2CCN(Cc3ccccc3)C[C@@H]2CCN1C1CCCCC1,5.17%
5,CC(C)(C)C(=O)N1CC[C@H]2NC(=O)N(c3ccc(F)cc3)C(=O)[C@H]21,-1.72%
6,CCN(CC)S(=O)(=O)c1ccc2c(c1)N(Cc1cccnc1)C(=O)CS2,1.82%
7,CN(C)c1no[n+]([O-])c1-c1ccccc1,15.8%
8,Cc1c(C2SCC(=O)Nc3c2cnn3C(C)(C)C)cnn1C (stereo not given),-1.21%
9,O=C(NC1(c2nc(C3CC3)no2)CCCCC1)c1ccncc1,-7.12%
10,O=C(Cn1cccn1)N1CCC(c2nnc(C(F)(F)F)o2)CC1,-10.8%
11,Cc1nc(N2CCCC2)nc(C)c1NS(=O)(=O)c1ccccc1F,-3.92%
12,Cc1ccccc1C(=O)N1CCC2(CCC(C(=O)NCC3CC3)O2)CC1 (stereo not given),-3.28%
13,CCn1nnc2c1CCN(S(C)(=O)=O)C2COCc1ccccc1 (stereo not given),0.196%
14,CC(C)CC(=O)N1CCCn2cnc(CNS(C)(=O)=O)c2C1,-1.22%
15,CC(=O)N1CCN(C(=O)NC(C)C)CC2(CC(=O)N(C)C2)C1 (stereo not given),-4.13%
16,COCC1CC2(CCN(C(=O)c3oc4ccccc4c3C)CC2)CO1 (stereo not given),-141%
17,CCOc1cc(=O)n2c(c1C(=O)OCc1ccc(F)cc1)CCCC2,3.51%
18,O=C(Cc1csc(-c2ccccc2)n1)N[C@@H](C(=O)O)c1ccccc1,6.56%
19,CC(C)NC(=O)c1nnc2ccc(N3CCOCC3)cc2n1,1.86%
20,CCCc1nc(N2CCSCC2)c2c(n1)c(C)nn2CC,8.05%
21,Cc1ccc(CNc2cc(C(=O)N3CCOCC3)nc(C)n2)cc1,-1.61%
22,CC(=O)N1CC(C(=O)N2CCCC(Cn3ccnc3C)C2)C1 (stereo not given),1.27%

row,SMILES,cytotoxicity at 10 µM
1,CNc1cc(C2CN(Cc3coc(C)n3)CCO2)nc(C)n1 (stereo not given),-11.1%
2,O=C(N[C@@H]1CCC[C@@H](N2CCOCC2)[C@@H]1O)c1cc2ccccc2[nH]1,-26.9%
3,CC(C)(C)CC(=O)N1CCC(c2nn(CCN)c3nccnc23)C1 (stereo not given),-20.9%
4,O=C(NCC1CC1)c1cc(C2CC2)nc2onc(C3CCCNC3)c12 (stereo not given),4.98%
5,CN(C)C(=O)c1cccc(NC(=O)Cc2cc(F)ccc2F)n1,-2.64%
6,CCCN(CCC)C(=O)c1sc(C)nc1C,3.05%
7,CCCn1c(NC(=O)CNC(=O)OCC)nc2ccccc21,-4.41%
8,CC(=O)N1CCN(c2ccccc2CNc2cncc(C)c2)CC1,2.22%
9,CCC(CC)c1cc(C(=O)N2CCN(CC(N)=O)CC2)on1,-4.97%
10,OC1CCN(c2nc(-c3ccccc3)no2)CC1,-9.57%
11,Cn1cc(CNC2CCCOc3c(Cl)cccc32)cn1 (stereo not given),10.7%
12,CCN(CC)CCn1cc(NC(=O)c2ccccc2OC)cn1,7.04%
13,O=S1(=O)CCC(c2nnc(-c3cnc4onc(C5CC5)c4c3)o2)C1 (stereo not given),5.89%
14,COCCCN(C)c1nc(-c2ccncc2)nc(C)c1C,2.8%
15,O=C(CS(=O)(=O)c1cccc[n+]1[O-])NC1CCCc2ccccc21 (stereo not given),-3.46%
16,CCc1nnc2n1CCN(C(=O)CCOc1cc(C)ccc1C)C2,-11.3%
17,CCOc1cccc(C(C)NC(=O)N2CCC3(CC2)OCCO3)c1 (stereo not given),0.322%
18,CCN(CC)c1ncc(CNC2CCc3nc(C(C)C)nn3C2)s1 (stereo not given),4.24%
19,Cc1cc(F)ccc1S(=O)(=O)N(C)CC(N)=O,1.38%
20,CCS(=O)(=O)CC(=O)NC(c1ccccc1)C1CCCC1 (stereo not given),-137%
21,CN(CCN1CCOCC1)C(=O)CCc1ccc(C(F)(F)F)cc1,-1.3%
22,CNc1cc(N2CCCC2CNCc2cccnc2)ncn1 (stereo not given),-11.5%

row,SMILES,cytotoxicity at 10 µM
1,CN(CC(=O)NC(C)(C)C)Cc1nc(-c2ccccc2)c[nH]1,-2.23%
2,O=S(=O)(CCO)Cc1ccc(OCC(F)(F)F)cc1,2.23%
3,CN(c1ncnc2c1CCC2)C1CCCN(c2cccnn2)C1 (stereo not given),1.72%
4,CC(=O)N(CCc1ccccc1)CC(=O)NC1(C#N)CC1,1.09%
5,COCCN1CCC(Nc2c(F)cc(C#N)cc2F)CC1,-5.41%
6,CC(C)CN(CC(O)c1ccc(F)cc1)C(=O)c1csnn1 (stereo not given),2.83%
7,C[S+]([O-])CCNC(=O)Nc1cc(F)ccc1-n1cccn1 (stereo not given),-20.9%
8,CC(Nc1ccc(CCN2CCCCC2)cc1)C(=O)N(C)CCC#N (stereo not given),7.61%
9,O=C(CCc1ccsc1)Nc1cnccc1O,9.56%
10,COc1cccc(CN(C)Cc2cccc(C#N)c2)c1OC,-7.82%
11,O=S(=O)(CCNCc1ccc2c(c1)CCO2)N1CCOCC1,-9.61%
12,CN(CCN1CCOCC1)C(=O)CCc1cccc(Cl)c1,-6.57%
13,CCc1ccc(C(=O)N2CCC(c3nncn3CC)CC2)cc1,-2.95%
14,c1cc(C2CCCN2Cc2nnnn2C2CC2)cs1 (stereo not given),-8.86%
15,Cc1nc(CN2CCO[C@@H]3CNCC[C@@H]3C2)cs1,4.47%
16,Cc1ccc(C(=O)N2CCn3c(COCC4CC4)cnc3C2C)s1 (stereo not given),5.14%
17,Cc1ccc(C(F)(F)F)cc1C(=O)N[C@H]1CN(CCO)C[C@@H]1C1CC1,0.292%
18,Nc1nc(CCCNC(=O)c2ccc(C3CCCNC3)cc2)cs1 (stereo not given),2.77%
19,O=C1NCCCC12CCN(S(=O)(=O)N1CCOCC1)C2 (stereo not given),-1.16%
20,Cc1nc(O)cc(C2CCN(C(=O)C(C)Cn3nc(C)nc3C)CC2)n1 (stereo not given),-1.89%
21,Cc1nc(C2CCNCC2)cc(N(C)CCc2cn[nH]c2)n1,-1.54%
22,O=C(CN1CCC2(CCCN(CCO)C2=O)C1)NCCc1ccccc1 (stereo not given),0.174%

row,SMILES,cytotoxicity at 10 µM
1,COc1cccc(CN(C)C(C)c2ccco2)c1OCCn1ccnc1 (stereo not given),-0.7%
2,CN(CCCO)c1nc(-c2ccc(C(N)=O)cc2)nc2c1CCNC2,-2.86%
3,CCOC(=O)C1CCCN(Cc2c[nH]nc2-c2cc3ccccc3o2)C1 (stereo not given),3.16%
4,COc1c(C)cnc(CN(C)C(=O)c2ccc(C3CCCO3)s2)c1C (stereo not given),9.5%
5,CCCn1c(C)c(CC(=O)NCCOC)c2c1CC(C)(C)CC2=O,-1.01%
6,CSCCC(O)C(=O)N1CCCN(Cc2cccnc2)CC1 (stereo not given),8.2%
7,CC(Cc1cccnc1)Nc1ncnc2cccc(F)c12 (stereo not given),26.3%
8,O=C(CCc1cc(O)no1)N1CCC(Cc2ccc(F)cc2)CC1,-0.505%
9,Cn1ncc(C2CC(=O)NCc3nc4sccn4c32)c1C1CC1 (stereo not given),-5.01%
10,CN1CCC(Cc2noc(-c3cn(Cc4ccc(F)cc4)nn3)n2)CC1,-4.18%
11,Cc1nccnc1N1CC[C@@H](NC(=O)c2cnccn2)[C@H](O)C1,-11.3%
12,Cc1cc(C)n(CC2CN(CC(=O)N3CCNC3=O)CCO2)n1 (stereo not given),-2.38%
13,Cn1cnc2c1CCN(Cc1csc(Cc3ccccc3)n1)C2,-5.4%
14,Cc1ncncc1C(=O)N1CCOC(c2nc(C(C)C)n[nH]2)C1 (stereo not given),-4.98%
15,Cc1ccc(NC2CCN(C(=O)CCCc3cccs3)CC2)nn1,-8.49%
16,CCOc1cc(C)nc(N2CCN(C(=O)c3cnc[nH]3)CC2)n1,-11.8%
17,CC(C)c1ccc(CCC(=O)N2CCOCC2c2ncon2)cc1 (stereo not given),-4.56%
18,Cc1nnc2n1CCN(C(C(=O)NC1CC1)c1ccc(F)cc1)C2 (stereo not given),-6.6%
19,CCN(CC)C(=O)Cn1ccc2cc(NC(=O)C3CCCCC3)ccc21,-5.04%
20,CCc1nc(CN2CCN(C(=O)C3(C#N)CCCC3)CC2)cs1,0.38%
21,CCN1CCN(C2CCN(CC(=O)NCC(F)(F)F)CC2)C1=O,-2.99%
22,O=C(Nc1ccc(F)cc1)N1CCN(Cc2noc(C3CC3)n2)CC1,-18.1%

row,SMILES,cytotoxicity at 10 µM
1,Cc1cc(C)n(CC2CCCN2C(=O)c2cnccn2)n1 (stereo not given),6.41%
2,COCCN1CC(C(=O)NCc2ccnc(-n3cccn3)c2)CC1=O (stereo not given),-5.07%
3,O=C1CC(N(C(=O)c2ccc3c(c2)CCC3)C2CC2)C(=O)N1 (stereo not given),-1.99%
4,c1ccc(-c2nc(CN3CCOC(Cn4cccn4)C3)no2)cc1 (stereo not given),10.1%
5,COCCc1noc(CNC2CCc3nc(C(C)C)nn3C2)n1 (stereo not given),4.28%
6,O=C(N1CCOCC1)N1CCCC2(CCCNC2)C1 (stereo not given),0.817%
7,O=C([C@H]1CC[C@@H]2[C@@H](CCN2C2CCCC2)O1)N1CCOCC1,11.5%
8,CO[C@H]1CC[C@H]2[C@H]1OCCN2CCOCc1ccccc1,-114%
9,Cc1cccc(CN2CCc3cc(C(=O)O)c(N(C)C)nc3CC2)n1,3.68%
10,O=C1NCC[C@]12CN(Cc1cccnc1)C[C@H]2c1ccccc1,-137%
11,CN(C)CCN1CCN(Cc2ccco2)Cc2cccnc21,1.73%
12,O=C1CC2(CCN(Cc3ccccn3)C2)CN1c1cncnc1 (stereo not given),2.26%
13,CNC(=O)CN1CCOCC2(C1)CN(C(=O)CC(C)C)CCO2 (stereo not given),3.94%
14,O=C1COC2(CCN(C(=O)C3CC=CC3)CC2)CN1Cc1cccnc1,3.27%
15,COc1ncccc1CN1C[C@@H]2COC[C@]2(COCC(=O)N(C)C)C1,7.81%
16,Cc1nc(CN2CC[C@H](OCC3CC3)[C@@H]2Cc2cccnc2)cs1,0.15%
17,COCCNC(=O)[C@H]1CN(Cc2nccs2)C[C@H]2OCC[C@@H]12,-11.6%
18,COc1cc(N2CCC3(CCN(C(=O)c4cccnc4)CC3)C2)ncn1,-130%
19,COc1ncccc1CN1CC[C@]2(C[C@@H](OCc3ccccn3)CO2)C1,4.96%
20,Cc1ccc(CN2C[C@@H]3COC[C@@H](CC(=O)N4CCOCC4)[C@@H]3C2)s1,-2.04%
21,CN(C)C(=O)N1C[C@H]2CC[C@@H](C1)N(Cc1nnc(-c3ccccc3)o1)C2,4.6%
22,CCC12CN3CC(C)(CN(C1)C3c1[nH]c(=O)[nH]c(=O)c1C)C2=O (stereo not given),6.35%
